Data as given in ChEMBL document CHEMBL1146375, “Synthetic studies on novel benzimidazolopeptides with antimicrobial, cytotoxic and anthelmintic potential” (2007).
Values after ≈ are worked out from the molar mass of the structure shown. Residues, ends and D or L forms follow the SMILES beside them. *: point of attachment. X2 = O=C(c1cc(-c2nc3ccc([N+](=O)[O-])cc3[nH]2)ccc1O)*

System: Staphylococcus aureus
Assay: Antibacterial activity against Staphylococcus aureus NCIM 2079 after 18 hrs by tube dilution method
Format: functional
Settings: NCIM 2079, 18 h
Method in brief: (§1)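 Tube dilution MIC. Stock diluted in sterile broth to seven concentrations from 200 to 3.1 […]. Each tube inoculated with one loopful of test bacterium and incubated 18 h at 37 °C. MIC read from presence or absence of growth.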

| SMILES | MIC |
| --- | --- |
| COC(=O)CNC(=O)[C@H](CC(C)C)NC(=O)[C@@H]1CCCN1C(=O)[C@H](Cc1cnc[nH]1)NC(=O)c1cc(-c2nc3ccc([N+](=O)[O-])cc3[nH]2)ccc1O (X2-HPLG-OMe) | 12.5 µg/mL (≈ 17.4 µM) |

System: Escherichia coli
Assay: Antibacterial activity against Escherichia coli NCIM 2065 after 18 hrs by disc diffusion method
Format: functional
Settings: not given
Method in brief: (§2)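 Modified Kirby-Bauer disc diffusion. Plates inoculated with spore suspension (about 6 × 10⁴ spores mL^-1). Sterile 6 mm paper discs carried test samples at 10 mg mL^-1; ciprofloxacin disc as reference, DMF disc as negative control. Plates held 18 h at 37 °C. Inhibition zone diameters (mm) averaged over triplicate sets.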

| SMILES | inhibition zone (IZ) |
| --- | --- |
| COC(=O)CNC(=O)[C@H](CC(C)C)NC(=O)[C@@H]1CCCN1C(=O)[C@H](Cc1cnc[nH]1)NC(=O)c1cc(-c2nc3ccc([N+](=O)[O-])cc3[nH]2)ccc1O (X2-HPLG-OMe) | 14 mm |

System: Escherichia coli
Assay: Antibacterial activity against Escherichia coli NCIM 2065 after 18 hrs by tube dilution method
Format: functional
Settings: NCIM 2065, 18 h

| SMILES | MIC |
| --- | --- |
| COC(=O)CNC(=O)[C@H](CC(C)C)NC(=O)[C@@H]1CCCN1C(=O)[C@H](Cc1cnc[nH]1)NC(=O)c1cc(-c2nc3ccc([N+](=O)[O-])cc3[nH]2)ccc1O (X2-HPLG-OMe) | 12.5 µg/mL (≈ 17.4 µM) |

System: Staphylococcus aureus
Assay: Antibacterial activity against Staphylococcus aureus NCIM 2079 after 18 hrs by disc diffusion method
Format: functional
Settings: not given
Method in brief: as §2

| SMILES | inhibition zone (IZ) |
| --- | --- |
| COC(=O)CNC(=O)[C@H](CC(C)C)NC(=O)[C@@H]1CCCN1C(=O)[C@H](Cc1cnc[nH]1)NC(=O)c1cc(-c2nc3ccc([N+](=O)[O-])cc3[nH]2)ccc1O (X2-HPLG-OMe) | 10 mm |

System: Pontoscolex corethrurus
Assay: Anthelmintic activity against Pontoscolex corethrurus ICARBC 408 assessed as mean death time
Format: functional
Settings: not given
Method in brief: (§3)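 Earthworms exposed to test suspensions at 2 mg mL−1, prepared by triturating compound with Tween 80 (0.5%) and distilled water, stirring 30 min, then diluting to 0.2% w/v. Mebendazole suspension was made the same way. Death was confirmed by moving worms into 50 °C warm water and looking for movement. Mean death time (min) taken from triplicate sets.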

| SMILES | Time |
| --- | --- |
| COC(=O)CNC(=O)[C@H](CC(C)C)NC(=O)[C@@H]1CCCN1C(=O)[C@H](Cc1cnc[nH]1)NC(=O)c1cc(-c2nc3ccc([N+](=O)[O-])cc3[nH]2)ccc1O (X2-HPLG-OMe) | 21.72 min |

System: not listed separately
Assay: Growth inhibition of DLA cells at 250 ug/mL after 3 hrs
Format: functional
Settings: Mus musculus
Method in brief: (§4)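 DLA and EAC cells passaged intraperitoneally in albino mice, harvested after 15–20 days and adjusted to 1 × 10⁶ cells/mL. Dilutions in Dulbecco's medium (500–31.25, some down to 3.91 µg/mL; 5-FU reference) mixed 1:1 with cells and held 3 h at 37 °C. Trypan blue exclusion gave % growth inhibition; CTC50 by graphical extrapolation.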

| SMILES | inhibition at 250 µg/mL |
| --- | --- |
| COC(=O)CNC(=O)[C@H](CC(C)C)NC(=O)[C@@H]1CCCN1C(=O)[C@H](Cc1cnc[nH]1)NC(=O)c1cc(-c2nc3ccc([N+](=O)[O-])cc3[nH]2)ccc1O (X2-HPLG-OMe) | 31.6% |

System: not listed separately
Assay: Growth inhibition of DLA cells after 3 hrs
Format: functional
Settings: Mus musculus
Method in brief: as §4

| SMILES | CC50 |
| --- | --- |
| COC(=O)CNC(=O)[C@H](CC(C)C)NC(=O)[C@@H]1CCCN1C(=O)[C@H](Cc1cnc[nH]1)NC(=O)c1cc(-c2nc3ccc([N+](=O)[O-])cc3[nH]2)ccc1O (X2-HPLG-OMe) | > 697 µM |

System: Eudrilus
Assay: Anthelmintic activity against Eudrilus sp. assessed as mean death time
Format: functional
Settings: not given
Method in brief: as §3

| SMILES | Time |
| --- | --- |
| COC(=O)CNC(=O)[C@H](CC(C)C)NC(=O)[C@@H]1CCCN1C(=O)[C@H](Cc1cnc[nH]1)NC(=O)c1cc(-c2nc3ccc([N+](=O)[O-])cc3[nH]2)ccc1O (X2-HPLG-OMe) | 20.33 min |

System: Pseudomonas aeruginosa
Assay: Antibacterial activity against Pseudomonas aeruginosa NCIM 2034 after 18 hrs by tube dilution method
Format: functional
Settings: NCIM 2034, 18 h
Method in brief: as §1

| SMILES | MIC |
| --- | --- |
| COC(=O)CNC(=O)[C@H](CC(C)C)NC(=O)[C@@H]1CCCN1C(=O)[C@H](Cc1cnc[nH]1)NC(=O)c1cc(-c2nc3ccc([N+](=O)[O-])cc3[nH]2)ccc1O (X2-HPLG-OMe) | 6 µg/mL (≈ 8.36 µM) |

System: not listed separately
Assay: Anthelmintic activity against Megascoplex konkanensis ICARBC 211 assessed as mean death time
Format: functional
Settings: not given
Method in brief: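 Earthworms exposed to test suspensions at 2 mg mL^-1 (0.2% w/v), made by triturating compound with Tween 80 (0.5%) and distilled water, then mechanically stirred 30 min. Mebendazole suspension prepared alike as reference. Paralysis and death times recorded; death confirmed by no movement in 50 °C water. Means from triplicate sets.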

| SMILES | TIME |
| --- | --- |
| COC(=O)CNC(=O)[C@H](CC(C)C)NC(=O)[C@@H]1CCCN1C(=O)[C@H](Cc1cnc[nH]1)NC(=O)c1cc(-c2nc3ccc([N+](=O)[O-])cc3[nH]2)ccc1O (X2-HPLG-OMe) | 0.334 h |

System: not listed separately
Assay: Growth inhibition of DLA cells at 500 ug/mL after 3 hrs
Format: functional
Settings: Mus musculus
Method in brief: as §4

| SMILES | inhibition at 500 µg/mL |
| --- | --- |
| COC(=O)CNC(=O)[C@H](CC(C)C)NC(=O)[C@@H]1CCCN1C(=O)[C@H](Cc1cnc[nH]1)NC(=O)c1cc(-c2nc3ccc([N+](=O)[O-])cc3[nH]2)ccc1O (X2-HPLG-OMe) | 39.5% |

System: Microsporum audouinii
Assay: Antifungal activity against Microsporum audouinii MUCC 545 after 48 hrs by disc diffusion method
Format: functional
Settings: not given
Method in brief: (§5)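 Agar well diffusion on plates inoculated with spore suspension in normal saline from cultures on Sabouraud's broth. Wells punched and loaded with test samples or griseofulvin at 10 mg mL^-1, with DMSO as negative control. Incubated 48 h at 37 °C.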

| SMILES | inhibition zone (IZ) |
| --- | --- |
| COC(=O)CNC(=O)[C@H](CC(C)C)NC(=O)[C@@H]1CCCN1C(=O)[C@H](Cc1cnc[nH]1)NC(=O)c1cc(-c2nc3ccc([N+](=O)[O-])cc3[nH]2)ccc1O (X2-HPLG-OMe) | 12 mm |

System: not listed separately
Assay: Growth inhibition of DLA cells at 31.25 ug/mL after 3 hrs
Format: functional
Settings: Mus musculus
Method in brief: as §4

| SMILES | inhibition at 31.25 µg/mL |
| --- | --- |
| COC(=O)CNC(=O)[C@H](CC(C)C)NC(=O)[C@@H]1CCCN1C(=O)[C@H](Cc1cnc[nH]1)NC(=O)c1cc(-c2nc3ccc([N+](=O)[O-])cc3[nH]2)ccc1O (X2-HPLG-OMe) | 28.7% |

System: Aspergillus niger
Assay: Antifungal activity against Aspergillus niger MUCC 177 after 48 hrs by disc diffusion method
Format: functional
Settings: not given
Method in brief: as §5

| SMILES | inhibition zone (IZ) |
| --- | --- |
| COC(=O)CNC(=O)[C@H](CC(C)C)NC(=O)[C@@H]1CCCN1C(=O)[C@H](Cc1cnc[nH]1)NC(=O)c1cc(-c2nc3ccc([N+](=O)[O-])cc3[nH]2)ccc1O (X2-HPLG-OMe) | 17 mm |

System: not listed separately
Assay: Growth inhibition of EAC cells at 125 ug/mL after 3 hrs
Format: functional
Settings: Mus musculus, Ehrlich
Method in brief: as §4

| SMILES | inhibition at 125 µg/mL |
| --- | --- |
| COC(=O)CNC(=O)[C@H](CC(C)C)NC(=O)[C@@H]1CCCN1C(=O)[C@H](Cc1cnc[nH]1)NC(=O)c1cc(-c2nc3ccc([N+](=O)[O-])cc3[nH]2)ccc1O (X2-HPLG-OMe) | 10.7% |

System: not listed separately
Assay: Growth inhibition of EAC cells at 31.25 ug/mL after 3 hrs
Format: functional
Settings: Mus musculus, Ehrlich
Method in brief: as §4

| SMILES | inhibition at 31.25 µg/mL |
| --- | --- |
| COC(=O)CNC(=O)[C@H](CC(C)C)NC(=O)[C@@H]1CCCN1C(=O)[C@H](Cc1cnc[nH]1)NC(=O)c1cc(-c2nc3ccc([N+](=O)[O-])cc3[nH]2)ccc1O (X2-HPLG-OMe) | 3.57% |

System: Bacillus subtilis
Assay: Antibacterial activity against Bacillus subtilis NCIM 2063 after 18 hrs by tube dilution method
Format: functional
Settings: NCIM 2063, 18 h
Method in brief: as §1

| SMILES | MIC |
| --- | --- |
| COC(=O)CNC(=O)[C@H](CC(C)C)NC(=O)[C@@H]1CCCN1C(=O)[C@H](Cc1cnc[nH]1)NC(=O)c1cc(-c2nc3ccc([N+](=O)[O-])cc3[nH]2)ccc1O (X2-HPLG-OMe) | 6 µg/mL (≈ 8.36 µM) |
